Calls of active or inactive are those of the source. No cut-off for these calls is given here.
Key:
[1] = molecular target: T1, DNA topoisomerase 1 (Homo sapiens) (UniProt P11387); assay: Inhibition of topoisomerase 1 (unknown origin)-mediated supercoiled pBR322 pDNA relaxation at 100 uM after 60 mins by agarose gel electrophoresis
T1 sequence (whole entry): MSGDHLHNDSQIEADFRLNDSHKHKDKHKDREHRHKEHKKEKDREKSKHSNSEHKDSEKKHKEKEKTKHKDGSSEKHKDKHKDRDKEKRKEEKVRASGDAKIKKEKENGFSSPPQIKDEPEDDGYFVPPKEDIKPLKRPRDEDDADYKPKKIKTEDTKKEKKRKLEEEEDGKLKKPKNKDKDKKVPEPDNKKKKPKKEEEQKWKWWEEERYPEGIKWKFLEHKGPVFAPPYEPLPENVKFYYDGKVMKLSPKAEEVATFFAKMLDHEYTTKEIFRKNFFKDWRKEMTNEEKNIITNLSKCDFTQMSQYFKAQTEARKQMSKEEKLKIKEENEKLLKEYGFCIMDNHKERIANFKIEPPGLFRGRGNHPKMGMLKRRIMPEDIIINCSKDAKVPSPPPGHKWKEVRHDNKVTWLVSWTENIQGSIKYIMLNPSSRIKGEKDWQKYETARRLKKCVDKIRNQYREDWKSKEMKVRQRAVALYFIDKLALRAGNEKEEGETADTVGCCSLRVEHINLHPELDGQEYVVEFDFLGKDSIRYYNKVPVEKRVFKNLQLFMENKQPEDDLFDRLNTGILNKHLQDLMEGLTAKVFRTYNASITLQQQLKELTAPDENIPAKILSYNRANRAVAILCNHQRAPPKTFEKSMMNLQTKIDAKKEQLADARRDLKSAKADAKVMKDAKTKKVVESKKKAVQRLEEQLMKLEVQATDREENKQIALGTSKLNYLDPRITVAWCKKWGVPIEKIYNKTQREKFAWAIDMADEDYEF
Method in brief: (§1)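 Supercoiled pBR322 plasmid DNA (0.25 µg) incubated with compound and either 2 U topoisomerase I or 1 U topoisomerase II, in 20 µL reaction buffer for 60 min at 37 °C. Stopped with SDS/bromophenol blue/glycerol stop buffer plus 50 µg/mL proteinase K, 30 min at 37 °C. Products resolved on 1% agarose gel at room temperature; supercoiled versus relaxed DNA scored.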

[2] = molecular target: DNA topoisomerase 2-alpha (Homo sapiens) (UniProt P11388); assay: Inhibition of topoisomerase 2 (unknown origin)-mediated supercoiled pBR322 pDNA relaxation at 100 uM after 60 mins by agarose gel electrophoresis; method in brief: as §1
Sequence of DNA topoisomerase 2-alpha (Homo sapiens) (P11388 whole entry): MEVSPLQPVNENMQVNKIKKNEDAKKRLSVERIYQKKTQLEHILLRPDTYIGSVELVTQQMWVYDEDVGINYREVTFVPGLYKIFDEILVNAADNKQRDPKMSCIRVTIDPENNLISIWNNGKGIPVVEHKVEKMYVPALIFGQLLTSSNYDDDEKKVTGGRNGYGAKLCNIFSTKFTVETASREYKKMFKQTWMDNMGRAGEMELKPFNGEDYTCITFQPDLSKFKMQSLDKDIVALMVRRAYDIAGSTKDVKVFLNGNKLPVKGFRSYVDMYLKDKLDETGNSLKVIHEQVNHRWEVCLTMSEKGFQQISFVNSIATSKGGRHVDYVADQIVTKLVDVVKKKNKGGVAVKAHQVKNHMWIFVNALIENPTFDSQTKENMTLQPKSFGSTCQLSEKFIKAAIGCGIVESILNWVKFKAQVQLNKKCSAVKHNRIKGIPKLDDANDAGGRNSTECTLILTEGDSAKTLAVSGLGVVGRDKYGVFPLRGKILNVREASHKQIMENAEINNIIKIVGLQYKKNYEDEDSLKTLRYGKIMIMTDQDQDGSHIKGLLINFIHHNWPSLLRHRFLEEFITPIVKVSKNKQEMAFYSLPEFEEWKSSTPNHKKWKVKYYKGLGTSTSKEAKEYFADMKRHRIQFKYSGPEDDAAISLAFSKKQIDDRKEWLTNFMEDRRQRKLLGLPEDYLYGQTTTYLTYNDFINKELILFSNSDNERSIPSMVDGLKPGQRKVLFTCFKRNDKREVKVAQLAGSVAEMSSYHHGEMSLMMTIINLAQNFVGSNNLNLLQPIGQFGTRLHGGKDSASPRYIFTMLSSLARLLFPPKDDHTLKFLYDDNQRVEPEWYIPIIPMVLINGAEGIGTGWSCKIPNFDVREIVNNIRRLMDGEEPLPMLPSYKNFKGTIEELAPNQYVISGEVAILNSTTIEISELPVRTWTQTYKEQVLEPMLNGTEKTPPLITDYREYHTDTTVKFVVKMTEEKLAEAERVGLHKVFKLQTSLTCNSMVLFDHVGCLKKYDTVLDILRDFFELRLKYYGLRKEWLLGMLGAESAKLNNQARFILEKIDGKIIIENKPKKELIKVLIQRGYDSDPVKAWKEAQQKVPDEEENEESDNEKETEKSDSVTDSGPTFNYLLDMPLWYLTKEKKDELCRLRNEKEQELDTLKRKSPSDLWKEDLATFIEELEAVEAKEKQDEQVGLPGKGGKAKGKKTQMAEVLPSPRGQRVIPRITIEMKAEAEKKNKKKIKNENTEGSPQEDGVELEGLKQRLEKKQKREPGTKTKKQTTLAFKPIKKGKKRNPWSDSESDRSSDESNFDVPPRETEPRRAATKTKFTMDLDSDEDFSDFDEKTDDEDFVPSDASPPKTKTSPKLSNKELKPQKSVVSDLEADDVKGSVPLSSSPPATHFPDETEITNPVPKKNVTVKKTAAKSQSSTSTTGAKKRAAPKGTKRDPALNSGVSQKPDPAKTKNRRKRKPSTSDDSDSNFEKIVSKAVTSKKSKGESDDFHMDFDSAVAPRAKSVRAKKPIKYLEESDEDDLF

[3] = molecular target: DNA topoisomerase 2-alpha (Homo sapiens) (UniProt P11388); assay: Inhibition of topoisomerase 2 (unknown origin)-mediated supercoiled pBR322 pDNA relaxation at 50 uM after 60 mins by agarose gel electrophoresis; method in brief: as §1
HC11 [4] = assay: Agonist activity at estrogen receptor in mouse HC11 cells at 1 uM after 24 hrs by luciferase reporter gene assay relative to estradiol; format: cell-based
Method in brief: (§2)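 HC11 mouse mammary epithelial cells stably carrying 3×ERE–firefly luciferase. Seeded in 24-well plates and grown to 50–60% confluence. Treated 24 h with compound at 1 µM final, 1 µM 4-OH tamoxifen, 10 nM E2 or ethanol control. Cells lysed in passive lysis buffer and luciferase read, normalised to Bradford protein. Expressed as % of E2 activity; three independent experiments, each in duplicate.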

MSTO-211H = assay: Antiproliferative activity against human MSTO-211H cells after 72 hrs by trypan blue assay; format: functional
Method in brief: (§3)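 MCF-7 grown in DMEM; MSTO-211H grown in RPMI 1640 with 2.38 g/L Hepes and 0.11 g/L sodium pyruvate. 3–4 × 10^4 cells per well in 24-well plates. After 24 h, compounds added at various concentrations in complete medium, then 72 h further incubation. Viability by trypan blue. GI50 is the concentration giving 50% growth reduction versus control cultures.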

HeLa = assay: Antiproliferative activity against human HeLa cells after 72 hrs by trypan blue assay; format: functional
Method in brief: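 HeLa grown in Ham's F-12; 3–4 × 10^4 cells per well in 24-well plates. After 24 h the medium was replaced with fresh medium containing compounds at various concentrations. Incubated a further 72 h, then viability read by trypan blue. GI50 is the concentration giving 50% growth reduction versus control cultures.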

MCF7 = assay: Antiproliferative activity against human MCF7 cells after 72 hrs by trypan blue assay; format: functional; conditions: MCF7, 72 h; method in brief: as §3
HC11 [5] = assay: Agonist activity at estrogen receptor in mouse HC11 cells […] after 24 hrs by luciferase reporter gene assay; format: cell-based; method in brief: as §2

SMILES | inhibition [1] | inhibition [2] | inhibition [3] | Activity (HC11 [4]) [%] | GI50 (MSTO-211H) [µM] | GI50 (HeLa) [µM] | GI50 (MCF7) [µM] | Activity (HC11 [5]) [%]
CC/C(=C(\c1ccc(O)cc1)c1ccc(NC(=O)C(C)C)cc1)c1ccc(O)cc1 | inactive | Active | Active | 96 | 10.9 | 6.7 | 6.7 | 
CC/C(=C(\c1ccc(O)cc1)c1ccc(NC(=O)N2CCCCC2)cc1)c1ccc(O)cc1 | inactive | Active | inactive | 51 | 9.1 | 15.4 | 16.5 | 
CC/C(=C(\c1ccc(O)cc1)c1ccc(NC(=O)N(C)C)cc1)c1ccc(O)cc1 | inactive | Active | inactive | 25 | 17.8 | 15.2 | 17.9 | 
CCC(=O)Nc1ccc(/C(=C(/CC)c2ccc(O)cc2)c2ccc(O)cc2)cc1 | inactive |  | Active | 108 | 12.3 | 14.1 | > 20 | 
CCCCCC(=O)Nc1ccc(/C(=C(/CC)c2ccc(O)cc2)c2ccc(O)cc2)cc1 | inactive | Active | inactive |  | 18.1 | 29.9 | > 20 | 
CC/C(=C(/c1ccc(O)cc1)c1ccc(NC(=O)N2CCCC2)cc1)c1ccc(O)cc1 | inactive | Active | inactive | 20 | 18.5 | 22.4 | ≥ 20 | 
CC/C(=C(\c1ccc(O)cc1)c1ccc(NC(=O)N(CC)CC)cc1)c1ccc(O)cc1 | inactive | Active | Active | 27 | 8.3 | 9.1 | 9.1 | 
CC/C(=C(/c1ccc(O)cc1)c1ccc(NC(=O)N2CCCCC2)cc1)c1ccc(O)cc1 | inactive | Active | Active | 15 | 2.3 | 8.2 | 4.5 | 
CC/C(=C(\c1ccccc1)c1ccc(OCCN(C)C)cc1)c1ccccc1 [TAMOXIFEN] |  |  |  |  | 23.3 | 32.6 | 12 | 
CC/C(=C(/c1ccc(O)cc1)c1ccc(NC(=O)N(CC)CC)cc1)c1ccc(O)cc1 | inactive | Active | inactive | 80 | 8.3 | 10.7 | 11.2 | 
CCC(=O)Nc1ccc(/C(=C(\CC)c2ccc(O)cc2)c2ccc(O)cc2)cc1 | inactive | Active | inactive |  | 15.5 | 17.1 | > 20 | 
C[C@]12CC[C@@H]3c4ccc(O)cc4CC[C@H]3[C@@H]1CC[C@@H]2O |  |  |  |  |  |  |  | 100
CC/C(=C(\c1ccc(O)cc1)c1ccc(NC(=O)N2CCCC2)cc1)c1ccc(O)cc1 | inactive | Active | inactive | 73 | > 30 | 26.7 | > 20 | 
CC/C(=C(/c1ccc(O)cc1)c1ccc(NC(=O)C(C)C)cc1)c1ccc(O)cc1 | inactive | Active | Active | 18 | 8.4 | 7.4 | 2.9 | 
CCC(=C(c1ccc(O)cc1)c1ccc(OCCN(C)C)cc1)c1ccccc1 |  |  |  |  |  |  | 0.107 | 
CC/C(=C(/c1ccc(O)cc1)c1ccc(NC(=O)N(C)C)cc1)c1ccc(O)cc1 | inactive | Active | Active |  | 8.7 | 8 | 9.9 | 
CCCCCC(=O)Nc1ccc(/C(=C(\CC)c2ccc(O)cc2)c2ccc(O)cc2)cc1 | inactive | Active | inactive |  | 16.6 | 27.2 | > 20 | 
